From paper PMC8081378 (Mutagenesis, 2019)

What was measured:
Format in all cases: cell-based, human
EpiDerm™ skin tissues [1] = experiment: reconstructed skin micronucleus
Phenion®FT skin tissues [2] = experiment: 3D skin comet assay; conditions: for % tail DNA vs SC + APC: three treatments over 48 h in the presence of APC
Phenion®FT skin tissues [3] = experiment: cytotoxicity in the skin comet assay
Procedure, shortened: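 Full-thickness tissues were cultured at the air–liquid interface (37°C, 5% CO₂). They were treated in triplicate with test compound ± APC in acetone (16 µl/cm²), either three times (48, 24 and 3 h) or once for 3 h. Afterwards, culture medium was kept at 4°C for adenylate kinase release. About 25% of each tissue was snap-frozen, homogenised in cold DPBS, heated (105°C, 5 min) and centrifuged; ATP was measured in the supernatant with a kit. Both measures were expressed relative to solvent control (100%).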

Phenion®FT skin tissues [4] = experiment: DNA adduct formation by TLC 32P-postlabelling assay
EpiDerm™ skin tissues [5] = experiment: cytotoxicity in the RSMN assay
Procedure, shortened: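 Skin tissues received test compound topically in 10 µl (16 µl/cm²) acetone, two or three times at 24 h intervals, in triplicate alongside solvent controls. Tissues were washed in DPBS, then DPBS-EDTA, and trypsinised (0.25% trypsin–0.02% EDTA, 15 min, 37°C) into single-cell suspensions. Viable cell count came from AO/DAPI staining with an automated counter, and % BN from AO staining over 500 cells/tissue. Both were expressed relative to solvent control; excessive cytotoxicity was a 55 ± 5 % reduction.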

EpiDerm™ skin tissues [6] = experiment: skin comet assay in EpiDerm skin tissues; conditions: single 3 h treatment, doses ≥2 µg/cm^2, keratinocytes, data not shown

CC(=O)Nc1ccc2c(c1)Cc1ccccc1-2 [2-AAF, 2-acetylaminofluorene]
DNA damage in the RSMN assay (% MN-BN) (EpiDerm™ skin tissues [1]; topical, three doses over 72 h, up to 96 µg/cm^2): did not significantly increase DNA damage
MN formation (% MN-BN) (EpiDerm™ skin tissues [1]; topical, two times over a 48-h period, doses up to 140 µg/cm^2, vs SC): did not result in a significant increase in MN formation
% tail DNA vs SC + APC (Phenion®FT skin tissues [2]; fibroblasts, both experiments, all doses tested): significant increase in the % tail DNA
% tail DNA vs SC + APC (Phenion®FT skin tissues [2]; keratinocytes, at 75 µg/cm^2): only statistically significant in one experiment
dose that exceeded the % ATP cytotoxicity threshold (Phenion®FT skin tissues [3]; three treatments over 48 h with APC): 75 µg/cm^2
increase of adduct levels after multiple exposures over 48 h vs 3 h treatment (Phenion®FT skin tissues [4]; multiple exposures over 48 h): > 10 fold
2-AAF-derived DNA adducts (Phenion®FT skin tissues [4]; single 3 h treatment, 50 and 150 µg/cm^2): minimal, but detectable
DNA adduct level (RAL), up to (Phenion®FT skin tissues [4]; three treatments over 48 h): ~ 10 adducts per 10^8 nucleotides
DNA adduct levels in the presence of APC (Phenion®FT skin tissues [4]; three-treatment protocol, 150 µg/cm^2, with APC): additional, but non-significant increase

C[C@@]1(CO)[C@H](O)CC[C@@]2(C)[C@H]1CC[C@H]1C[C@@H]3C[C@@]12CC[C@]3(O)CO [APC, aphidicolin]
DNA damage (% tail DNA) vs SC group alone (Phenion®FT skin tissues [2]; APC alone, 5 µg/ml in medium 4 h before end of incubation): small non-significant increase in DNA damage

CC(=O)N(O)c1ccc2c(c1)Cc1ccccc1-2 [N-OH-2-AAF, N-hydroxy-2-acetylaminofluorene]
DNA damage in the RSMN assay (% MN-BN) (EpiDerm™ skin tissues [1]; three treatments over 72 h, doses up to 0.8 µg/cm^2): did not cause a significant increase in DNA damage
DNA damage in the RSMN assay (% MN-BN) (EpiDerm™ skin tissues [1]; two treatments over 48 h, doses up to 0.8 µg/cm^2): did not cause a significant increase in DNA damage
dose that exceeded the cytotoxicity threshold by % BN (EpiDerm™ skin tissues [5]; two or three treatments over 48 h or 72 h): 0.8 µg/cm^2
% tail DNA (Phenion®FT skin tissues [2]; single 3 h treatment, 4 µg/cm^2, keratinocytes and fibroblasts): significantly increased the % tail DNA
DNA damage (% tail DNA) in the presence of APC vs compound alone (Phenion®FT skin tissues [2]; single 3 h treatment, 1 and 4 µg/cm^2, both cell types): further amplified
DNA damage in the skin comet assay (EpiDerm™ skin tissues [6]): highly significant dose-dependent increase in DNA damage

ONc1ccc2c(c1)Cc1ccccc1-2 [N-OH-2-AF, N-hydroxy-2-aminofluorene]
micronuclei in the RSMN assay (% MN-BN) (EpiDerm™ skin tissues [1]; three treatments over 72 h, at the two highest doses 0.85 and 1.3 µg/cm^2, P < 0.01): significant change in micronuclei
MN formation (% MN-BN) (EpiDerm™ skin tissues [1]; two treatments over 48 h, up to 1.3 µg/cm^2): did not significantly increase MN formation
cytotoxicity by % VCC (EpiDerm™ skin tissues [5]; three treatments over 72 h, highest dose 1.3 µg/cm^2): approached the cytotoxicity threshold for % VCC at the highest dose
potency in the skin comet assay compared with N-OH-2-AAF (Phenion®FT skin tissues [2]; single 3 h treatment): more potent
near maximal level of DNA damage (Phenion®FT skin tissues [2]; single 3 h treatment, 1 µg/cm^2, keratinocytes and fibroblasts): 60–80 % tail DNA
DNA damage (% tail DNA) in the presence of APC (Phenion®FT skin tissues [2]; single 3 h treatment, all three doses, both cell types): further amplified and reached near maximal levels
DNA damage (% tail DNA) (Phenion®FT skin tissues [2]; single 3 h treatment, doses of 0.25–4 µg/cm^2, keratinocytes and fibroblasts): robust, dose-responsive increase in DNA damage
cytotoxicity (% AK, % ATP) (Phenion®FT skin tissues [3]; single 3 h treatment in the presence of APC): absence of excessive cytotoxicity
level of DNA adducts compared with N-OH-2-AAF at the same dose (Phenion®FT skin tissues [4]; single 3 h treatment, 1 µg/cm^2): not significantly different
